From ChEMBL document CHEMBL1629583, “Establishment of in vitro susceptibility testing methodologies and comparative activities of piperacillin in combination with the penem {beta}-lactamase inhibitor BLI-489” (2009)

How the values were obtained:
Assay type in all cases: functional
Haemophilus influenzae = assay: Antimicrobial activity against beta-lactamase-producing Haemophilus influenzae clinical isolate after 18 to 22 hrs by broth microdilution method in presence of beta-lactamase inhibitor BLI-489
Outline: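 Haemophilus isolates were tested in Haemophilus test medium by CLSI broth microdilution. Serial piperacillin dilutions carried BLI-489 fixed at 4 μg/ml. Inoculum was 10^5 CFU/ml, incubated 18 to 22 h at 35°C in ambient air. MIC was the lowest concentration completely inhibiting growth by eye.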

Staphylococcus aureus = assay: Antimicrobial activity against methicillin-resistant Staphylococcus aureus clinical isolate after 18 to 22 hrs by broth microdilution method in presence of beta-lactamase inhibitor Tazobactam
Outline: (§1)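 CLSI broth microdilution in Mueller-Hinton II broth. Antibiotic in serial dilution with the β-lactamase inhibitor held at a constant 4 μg/ml. Inoculum 10^5 CFU/ml. Incubated 18 to 22 h at 35°C in ambient air.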

[1] = test system: Staphylococcus epidermidis; assay: Antimicrobial activity against methicillin-resistant Staphylococcus epidermidis clinical isolate after 18 to 22 hrs by broth microdilution method in presence of beta-lactamase inhibitor BLI-489; outline: as §1
Enterococcus faecalis = assay: Antimicrobial activity against Enterococcus faecalis clinical isolate after 18 to 22 hrs by broth microdilution method in presence of beta-lactamase inhibitor BLI-489
Outline: (§2)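 CLSI broth microdilution in Mueller-Hinton II broth. Piperacillin serial dilutions were combined with BLI-489 held constant at 4 μg/ml. Inoculum was 10^5 CFU/ml. Plates were incubated 18 to 22 h at 35°C in ambient air. MIC was the lowest concentration completely inhibiting growth seen by the unaided eye. Piperacillin-tazobactam interpretive criteria were applied.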

Streptococcus pneumoniae [2] = assay: Antimicrobial activity against penicillin-susceptible Streptococcus pneumoniae clinical isolate after 18 to 22 hrs by broth microdilution method in presence of beta-lactamase inhibitor BLI-489
Outline: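 Streptococci were tested by CLSI broth microdilution in Mueller-Hinton II broth plus 5% lysed horse blood. Piperacillin was serially diluted with BLI-489 fixed at a constant 4 μg/ml. Inoculum was 10^5 CFU/ml, with 18 to 22 h at 35°C in ambient air. MIC was the lowest concentration completely inhibiting growth by eye.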

Streptococcus pneumoniae [3] = assay: Antimicrobial activity against penicillin-resistant Streptococcus pneumoniae clinical isolate after 18 to 22 hrs by broth microdilution method in presence of beta-lactamase inhibitor BLI-489
Outline: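 CLSI broth microdilution in Mueller-Hinton II broth with 5% lysed horse blood. Antibiotic in serial dilution with the β-lactamase inhibitor held at a constant 4 μg/ml. Inoculum 10^5 CFU/ml. Incubated 18 to 22 h at 35°C in ambient air. MIC is the lowest concentration with no growth visible to the eye.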

Bacteroides fragilis = assay: Antimicrobial activity against Bacteroides fragilis clinical isolate after 18 to 22 hrs by broth microdilution method in presence of beta-lactamase inhibitor Tazobactam
[4] = test system: Bacteroides thetaiotaomicron; assay: Antimicrobial activity against Bacteroides thetaiotaomicron clinical isolate after 18 to 22 hrs by broth microdilution method in presence of beta-lactamase inhibitor BLI-489
Parvimonas micra = assay: Antimicrobial activity against Peptostreptococcus micros clinical isolate after 18 to 22 hrs by broth microdilution method in presence of beta-lactamase inhibitor BLI-489
Enterobacter cloacae = assay: Antimicrobial activity against Enterobacter cloacae clinical isolate after 18 to 22 hrs by broth microdilution method in presence of beta-lactamase inhibitor Tazobactam
Outline: (§3)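 Piperacillin-tazobactam was tested on recent clinical isolates by CLSI broth microdilution in Mueller-Hinton II broth, with tazobactam at constant 4 μg/ml. Wells held 10^5 CFU/ml and were incubated 18 to 22 h at 35°C in ambient air. MIC was the lowest concentration with no growth visible to the unaided eye.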

Escherichia coli = assay: Antimicrobial activity against class A extended spectrum beta-lactamase- and class D OXA- producing Escherichia coli clinical isolate after 18 to 22 hrs by broth microdilution method in presence of beta-lactamase inhibitor Tazobactam
Citrobacter freundii = assay: Antimicrobial activity against AmpC beta-lactamase-producing Citrobacter freundii clinical isolate after 18 to 22 hrs by broth microdilution method in presence of beta-lactamase inhibitor Tazobactam; outline: as §3
Klebsiella aerogenes = assay: Antimicrobial activity against AmpC beta-lactamase-producing Enterobacter aerogenes clinical isolate after 18 to 22 hrs by broth microdilution method in presence of beta-lactamase inhibitor Tazobactam; outline: as §3
Citrobacter koseri [5] = assay: Antimicrobial activity against Citrobacter koseri clinical isolate after 18 to 22 hrs by broth microdilution method in presence of beta-lactamase inhibitor Tazobactam; outline: as §3
Citrobacter koseri [6] = assay: Antimicrobial activity against Citrobacter koseri clinical isolate after 18 to 22 hrs by broth microdilution method in presence of beta-lactamase inhibitor BLI-489; outline: as §2
Klebsiella pneumoniae [7] = assay: Antimicrobial activity against class A extended spectrum beta-lactamase- producing Klebsiella pneumoniae clinical isolate after 18 to 22 hrs by broth microdilution method in presence of beta-lactamase inhibitor BLI-489
Outline: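 Piperacillin serially diluted with BLI-489 held at a constant 4 μg/ml, by CLSI broth microdilution in Mueller-Hinton II broth. Inoculum was 10^5 CFU/ml. Plates were incubated 18 to 22 h at 35°C in ambient air. MIC was the lowest concentration completely inhibiting growth seen by the unaided eye.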

Klebsiella pneumoniae [8] = assay: Antimicrobial activity against class A extended spectrum beta-lactamase- and class D OXA- producing Klebsiella pneumoniae clinical isolate after 18 to 22 hrs by broth microdilution method in presence of beta-lactamase inhibitor BLI-489
Outline: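 CLSI broth microdilution in Mueller-Hinton II broth. Serial dilutions of piperacillin were tested with BLI-489 held at a constant 4 μg/ml. Inoculum was 10^5 CFU/ml. Plates were incubated 18 to 22 h at 35°C in ambient air. MIC was the lowest concentration giving complete growth inhibition by unaided eye.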

Serratia marcescens = assay: Antimicrobial activity against Serratia marcescens clinical isolate after 18 to 22 hrs by broth microdilution method in presence of beta-lactamase inhibitor Tazobactam
Outline: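 Piperacillin-tazobactam was tested by CLSI broth microdilution in Mueller-Hinton II broth against clinical isolates. Inoculum was 10^5 CFU/ml, with 18 to 22 h incubation at 35°C in ambient air. MIC was read as the lowest concentration completely inhibiting visible growth.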

[9] = test system: Acinetobacter calcoaceticus; assay: Antimicrobial activity against Acinetobacter calcoaceticus clinical isolate after 18 to 22 hrs by broth microdilution method in presence of beta-lactamase inhibitor Tazobactam; outline: as §3

CCN1CCN(C(=O)N[C@@H](C(=O)N[C@@H]2C(=O)N3[C@@H]2SC(C)(C)[C@@H]3C(=O)O)c2ccccc2)C(=O)C1=O [PIPERACILLIN]
MIC (Haemophilus influenzae): ≤ 4 ng/mL | MIC50 (Haemophilus influenzae): ≤ 4 ng/mL | MIC90 (Haemophilus influenzae): ≤ 4 ng/mL | MIC50 (Staphylococcus aureus): 64 µg/mL | MIC50 [1]: 0.5 µg/mL | MIC90 [1]: 8 µg/mL | MIC50 (Enterococcus faecalis): 2 µg/mL | MIC90 (Enterococcus faecalis): 4 µg/mL | MIC (Streptococcus pneumoniae [2]): ≤ 4 ng/mL | MIC50 (Streptococcus pneumoniae [2]): ≤ 4 ng/mL | MIC90 (Streptococcus pneumoniae [2]): ≤ 4 ng/mL | MIC50 (Streptococcus pneumoniae [3]): 2 µg/mL | MIC90 (Streptococcus pneumoniae [3]): 4 µg/mL | MIC50 (Bacteroides fragilis): 0.06 µg/mL | MIC90 (Bacteroides fragilis): 0.25 µg/mL | MIC50 [4]: 16 µg/mL | MIC90 [4]: 16 µg/mL | MIC (Parvimonas micra): ≤ 0.015 µg/mL | MIC50 (Parvimonas micra): ≤ 0.015 µg/mL | MIC90 (Parvimonas micra): ≤ 0.015 µg/mL | MIC50 (Enterobacter cloacae): 2 µg/mL | MIC90 (Enterobacter cloacae): > 128 µg/mL | MIC50 (Escherichia coli): 1 µg/mL | MIC90 (Escherichia coli): 2 µg/mL | MIC50 (Citrobacter freundii): 8 µg/mL | MIC90 (Citrobacter freundii): > 128 µg/mL | MIC (Klebsiella aerogenes): > 8 µg/mL | MIC50 (Klebsiella aerogenes): 4 µg/mL | MIC90 (Klebsiella aerogenes): 16 µg/mL | MIC50 (Citrobacter koseri [5]): 2 µg/mL | MIC90 (Citrobacter koseri [5]): 16 µg/mL | MIC50 (Citrobacter koseri [6]): 2 µg/mL | MIC90 (Citrobacter koseri [6]): 8 µg/mL | MIC50 (Klebsiella pneumoniae [7]): 16 µg/mL | MIC90 (Klebsiella pneumoniae [7]): 32 µg/mL | MIC50 (Klebsiella pneumoniae [8]): 8 µg/mL | MIC90 (Klebsiella pneumoniae [8]): 64 µg/mL | MIC50 (Serratia marcescens): 2 µg/mL | MIC90 (Serratia marcescens): 64 µg/mL | MIC50 [9]: > 128 µg/mL | MIC90 [9]: > 128 µg/mL
